Assay results from ChEMBL document CHEMBL1777764, “Synthesis and evaluation of 1-(1H-indol-3-yl)ethanamine derivatives as new antibacterial agents” (Bioorg Med Chem, 2011).
Converted amounts (≈) assume the structure as drawn.

How the values were obtained:
Staphylococcus aureus [1] = assay: Antibacterial activity against methicillin-resistant Staphylococcus aureus CIP 65.25 after 18 hrs by broth microdilution method; format: functional; details: CIP 65.25, 18 h
Summary of the method: (§1)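 Broth microdilution following ISO 20776-1:2006 and CLSI M07-A8, in Mueller-Hinton broth. Inoculum was 10^6 cfu/ml, with compound serial dilutions spanning 2 to 128 ug/ml and a compound-free growth control well. Plates were incubated 18 h at 37 °C. MIC was the lowest concentration giving complete inhibition of visible growth. Each compound was tested at least twice.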

KB [2] = assay: Cytotoxicity against human KB cells at 10 uM; format: cell-based
[3] = system: Staphylococcus epidermidis; assay: Antibacterial activity against Staphylococcus epidermidis CIP 103627 after 18 hrs by broth microdilution method; format: functional; details: CIP 103627, 18 h
Summary of the method: (§2)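 MIC by broth microdilution per ISO 20776-1:2006 and CLSI M07-A8. Inoculum 10^6 cfu/ml in Mueller-Hinton broth with compound serially diluted, final concentrations 2 to 128 ug/ml, duplicate rows, no-drug growth control. Incubation 18 h at 37 °C. MIC taken as lowest concentration giving complete inhibition of visible growth. Each compound tested at least twice.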

HCT-116 [4] = assay: Cytotoxicity against human HCT116 cells at 10 uM; format: cell-based; details: hct-116, 10 µM
Klebsiella pneumoniae = assay: microbe, parasite or virus in culture; details: ATCC 35657, 18 h
Serratia marcescens = assay: microbe, parasite or virus in culture; details: CIP 103551, 18 h
Enterobacter cloacae = assay: microbe, parasite or virus in culture; details: ATCC 13047, 18 h
Streptococcus mitis = assay: Antibacterial activity against Streptococcus mitis CIP 103335 after 18 hrs by broth microdilution method; format: functional; details: CIP 103335, 18 h
Summary of the method: as §1, with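 “broth […].” for “broth.”, “read after” for “incubated”, “with no” for “giving complete inhibition of”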

Streptococcus pneumoniae [5] = assay: Antibacterial activity against Streptococcus pneumoniae ATCC 6303 after 18 hrs by broth microdilution method; format: functional; details: ATCC 6303, 18 h
Summary of the method: (§3)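 MIC by broth microdilution per ISO 20776-1:2006 and CLSI M07-A8. Inoculum 10^6 cfu/ml in Mueller-Hinton broth […]. Compound serially diluted, final 2 to 128 ug/ml, duplicate rows, no-drug growth control. Read after 18 h at 37 °C as lowest concentration fully inhibiting visible growth. At least two experiments.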

KB [6] = assay: Cytotoxicity against human KB cells at 1 uM; format: cell-based
Streptococcus pyogenes = assay: Antibacterial activity against Streptococcus pyogenes CIP 104226 after 18 hrs by broth microdilution method; format: functional; details: CIP 104226, 18 h; summary of the method: as §1
MRC5 [7] = assay: Cytotoxicity against human MRC5 cells at 10 uM; format: cell-based; details: mrc5, 10 µM
Staphylococcus aureus [8] = assay: Antibacterial activity against Staphylococcus aureus ATCC 25923 after 18 hrs by broth microdilution method; format: functional; details: ATCC 25923, 18 h; summary of the method: as §2
Streptococcus pneumoniae [9] = assay: Antibacterial activity against Streptococcus pneumoniae ATCC 49619 after 18 hrs by broth microdilution method; format: functional; details: ATCC 49619, 18 h; summary of the method: as §3
Staphylococcus aureus [10] = assay: Antibacterial activity against Staphylococcus aureus ATCC 9144 after 18 hrs by broth microdilution method; format: functional; details: ATCC 9144, 18 h; summary of the method: as §2
Staphylococcus aureus [11] = assay: Antibacterial activity against Staphylococcus aureus CIP 65.6 after 18 hrs by broth microdilution method; format: functional; details: CIP 65.6, 18 h; summary of the method: as §2
HCT-116 [12] = assay: Cytotoxicity against human HCT116 cells at 1 uM; format: cell-based; details: hct-116, 1 µM
Enterococcus faecium = assay: Antibacterial activity against Enterococcus faecium CIP 54.32 after 18 hrs by broth microdilution method; format: functional; details: CIP 54.32, 18 h; summary of the method: as §1
Staphylococcus aureus [13] = assay: Antibacterial activity against Staphylococcus aureus ATCC 29213 after 18 hrs by broth microdilution method; format: functional; details: ATCC 29213, 18 h; summary of the method: as §2
Enterococcus faecalis = assay: Antibacterial activity against Enterococcus faecalis ATCC 29212 after 18 hrs by broth microdilution method; format: functional; details: ATCC 29212, 18 h; summary of the method: as §1
Acinetobacter baumannii = assay: microbe, parasite or virus in culture; details: ATCC 19606 = CIP 70.34 = JCM 6841, 18 h
[14] = system: Staphylococcus epidermidis; assay: Antibacterial activity against Staphylococcus epidermidis ATCC 12228 after 18 hrs by broth microdilution method; format: functional; details: ATCC 12228, 18 h; summary of the method: as §2
Staphylococcus aureus [15] = assay: Antibacterial activity against Staphylococcus aureus CIP 103428 after 18 hrs by broth microdilution method; format: functional; details: CIP 103428, 18 h; summary of the method: as §2
Streptococcus agalactiae = assay: Antibacterial activity against Streptococcus agalactiae ATCC 12400 after 18 hrs by broth microdilution method; format: functional; details: ATCC 12400, 18 h; summary of the method: as §1
[16] = system: Staphylococcus epidermidis; assay: Antibacterial activity against Staphylococcus epidermidis CIP 81.55 after 18 hrs by broth microdilution method; format: functional; details: CIP 81.55, 18 h; summary of the method: as §2
MRC5 [17] = assay: Cytotoxicity against human MRC5 cells at 1 uM; format: cell-based; details: mrc5, 1 µM
Staphylococcus aureus [18] = assay: Antibacterial activity against methicillin-resistant Staphylococcus aureus ATCC 33592 after 18 hrs by broth microdilution method; format: functional; details: ATCC 33592, 18 h; summary of the method: as §1
Haemophilus influenzae = assay: Antibacterial activity against Haemophilus influenzae ATCC 49766 after 18 hrs by broth microdilution method; format: functional; details: ATCC 49766, 18 h
Summary of the method: as §1, with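 “broth […].” for “broth.”, “read after” for “incubated”, “with no” for “giving complete inhibition of”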

Staphylococcus aureus [19] = assay: Antibacterial activity against Staphylococcus aureus ATCC 6538 after 18 hrs by broth microdilution method; format: functional; details: ATCC 6538, 18 h; summary of the method: as §2
Pseudomonas aeruginosa = assay: microbe, parasite or virus in culture; details: CIP 5933, 18 h
Escherichia coli = assay: Antibacterial activity against Escherichia coli ATCC 25922 after 18 hrs by broth microdilution method; format: functional; details: ATCC 25922, 18 h; summary of the method: as §1
Staphylococcus aureus [20] = assay: Antibacterial activity against vancomycin intermediate Staphylococcus aureus […] after 18 hrs by broth microdilution method; format: functional; summary of the method: as §1

Row | SMILES | MIC (Staphylococcus aureus [1]) [µg/mL] | Activity (KB [2]) | MIC [3] [µg/mL] | Activity (HCT-116 [4]) | MIC (Streptococcus mitis) [µg/mL] | MIC (Streptococcus pyogenes) [µg/mL] | MIC (Staphylococcus aureus [8]) [µg/mL] | MIC (Staphylococcus aureus [10]) [µg/mL] | MIC (Staphylococcus aureus [11]) [µg/mL] | MIC (Enterococcus faecium) [µg/mL] | MIC (Staphylococcus aureus [13]) [µg/mL] | MIC (Enterococcus faecalis) [µg/mL] | MIC [14] [µg/mL] | MIC (Staphylococcus aureus [15]) [µg/mL] | MIC (Streptococcus agalactiae) [µg/mL] | MIC [16] [µg/mL] | MIC (Haemophilus influenzae) [µg/mL] | MIC (Staphylococcus aureus [19]) [µg/mL] | MIC (Escherichia coli) [µg/mL] | MIC (Staphylococcus aureus [20]) [µg/mL] | also measured
1 | Cl.Cl.NCC(NO)c1c[nH]c2cc(F)ccc12 (centres undefined) | 16 | Non-toxic | 16 | Non-toxic | 64 | 64 | 16 | 16 | 16 | 128 | 16 | 128 | 16 | 16 | 64 | 16 | > 128 | 16 | 64 | 16 | MIC (Klebsiella pneumoniae): 64 µg/mL; MIC (Serratia marcescens): 64 µg/mL; MIC (Enterobacter cloacae): 64 µg/mL; MIC (Streptococcus pneumoniae [5]): 64 µg/mL; Activity (KB [6]): Non-toxic; Activity (MRC5 [7]): Non-toxic; MIC (Streptococcus pneumoniae [9]): 64 µg/mL; Activity (HCT-116 [12]): Non-toxic; MIC (Acinetobacter baumannii): 64 µg/mL; Activity (MRC5 [17]): Non-toxic; MIC (Staphylococcus aureus [18]): 16 µg/mL; MIC (Pseudomonas aeruginosa): 64 µg/mL
2 | Cl.Cl.Cl.NCC(NO)c1c[nH]c2ccc(Cl)cc12 (centres undefined) | 16 | Non-toxic | 16 | Non-toxic | 128 | 128 | 16 | 16 | 16 | > 128 | 16 | > 128 | 16 | 16 | 128 | 16 | 128 | 16 | 64 | 16 | MIC (Klebsiella pneumoniae): 128 µg/mL; MIC (Serratia marcescens): 128 µg/mL; MIC (Enterobacter cloacae): 128 µg/mL; MIC (Streptococcus pneumoniae [5]): 64 µg/mL; Activity (KB [6]): Non-toxic; Activity (MRC5 [7]): Non-toxic; MIC (Streptococcus pneumoniae [9]): 64 µg/mL; Activity (HCT-116 [12]): Non-toxic; MIC (Acinetobacter baumannii): 128 µg/mL; Activity (MRC5 [17]): Non-toxic; MIC (Staphylococcus aureus [18]): 16 µg/mL; MIC (Pseudomonas aeruginosa): 128 µg/mL
3 | O=C(O)c1cn(C2CC2)c2cc(N3CCNCC3)c(F)cc2c1=O [CIPROFLOXACIN] |  |  | 0.25 (≈ 0.754 µM) |  | 0.25 (≈ 0.754 µM) | 0.25 (≈ 0.754 µM) | 0.5 (≈ 1.51 µM) | 0.5 (≈ 1.51 µM) | 0.5 (≈ 1.51 µM) | 1 (≈ 3.02 µM) | 0.5 (≈ 1.51 µM) | 1 (≈ 3.02 µM) | 0.25 (≈ 0.754 µM) | 0.5 (≈ 1.51 µM) | 0.25 (≈ 0.754 µM) | 0.25 (≈ 0.754 µM) | 0.5 (≈ 1.51 µM) | 0.5 (≈ 1.51 µM) | 0.064 (≈ 0.193 µM) | 32 (≈ 96.6 µM) | 
4 | Cl.Cl.NCC(NO)c1c[nH]c2ccccc12 (centres undefined) | 64 | Non-toxic | 32 | Non-toxic | > 128 | > 128 | 32 | 32 | 32 | > 128 | 32 | > 128 | 32 | 32 | > 128 | 32 | > 128 | 32 | > 128 | 32 | MIC (Klebsiella pneumoniae): > 128 µg/mL; MIC (Serratia marcescens): > 128 µg/mL; MIC (Enterobacter cloacae): > 128 µg/mL; MIC (Streptococcus pneumoniae [5]): > 128 µg/mL; Activity (KB [6]): Non-toxic; Activity (MRC5 [7]): Non-toxic; MIC (Streptococcus pneumoniae [9]): > 128 µg/mL; Activity (HCT-116 [12]): Non-toxic; MIC (Acinetobacter baumannii): > 128 µg/mL; Activity (MRC5 [17]): Non-toxic; MIC (Staphylococcus aureus [18]): 64 µg/mL; MIC (Pseudomonas aeruginosa): > 128 µg/mL
5 | Cl.Cl.NCC(NO)c1c[nH]c2ccc(I)cc12 (centres undefined) | 32 | Non-toxic | 16 | Non-toxic | 128 | 128 | 16 | 16 | 16 | 128 | 16 | 128 | 16 | 16 | 128 | 16 | 64 | 16 | 32 | 16 | MIC (Klebsiella pneumoniae): 64 µg/mL; MIC (Serratia marcescens): 64 µg/mL; MIC (Enterobacter cloacae): 64 µg/mL; MIC (Streptococcus pneumoniae [5]): 64 µg/mL; Activity (KB [6]): Non-toxic; Activity (MRC5 [7]): Non-toxic; MIC (Streptococcus pneumoniae [9]): 64 µg/mL; Activity (HCT-116 [12]): Non-toxic; MIC (Acinetobacter baumannii): 64 µg/mL; Activity (MRC5 [17]): Non-toxic; MIC (Staphylococcus aureus [18]): 32 µg/mL; MIC (Pseudomonas aeruginosa): 64 µg/mL
6 | Cl.Cl.Cl.NCC(NO)c1c[nH]c2cc(Cl)ccc12 (centres undefined) | 16 | Non-toxic | 16 | Non-toxic | 64 | 64 | 16 | 16 | 16 | 128 | 16 | 128 | 16 | 16 | 64 | 16 | 128 | 16 | 32 | 16 | MIC (Klebsiella pneumoniae): 64 µg/mL; MIC (Serratia marcescens): 64 µg/mL; MIC (Enterobacter cloacae): 64 µg/mL; MIC (Streptococcus pneumoniae [5]): 64 µg/mL; Activity (KB [6]): Non-toxic; Activity (MRC5 [7]): Non-toxic; MIC (Streptococcus pneumoniae [9]): 64 µg/mL; Activity (HCT-116 [12]): Non-toxic; MIC (Acinetobacter baumannii): 64 µg/mL; Activity (MRC5 [17]): Non-toxic; MIC (Staphylococcus aureus [18]): 16 µg/mL; MIC (Pseudomonas aeruginosa): 64 µg/mL
7 | Cl.Cl.NCC(NO)c1c[nH]c2ccc(F)cc12 (centres undefined) | 16 | Non-toxic | 8 | Non-toxic | 32 | 32 | 8 | 8 | 8 | 64 | 8 | 64 | 8 | 8 | 32 | 8 | > 128 | 8 | 32 | 8 | MIC (Klebsiella pneumoniae): 32 µg/mL; MIC (Serratia marcescens): 32 µg/mL; MIC (Enterobacter cloacae): 32 µg/mL; MIC (Streptococcus pneumoniae [5]): 64 µg/mL; Activity (KB [6]): Non-toxic; Activity (MRC5 [7]): Non-toxic; MIC (Streptococcus pneumoniae [9]): 64 µg/mL; Activity (HCT-116 [12]): Non-toxic; MIC (Acinetobacter baumannii): 32 µg/mL; Activity (MRC5 [17]): Non-toxic; MIC (Staphylococcus aureus [18]): 16 µg/mL; MIC (Pseudomonas aeruginosa): 32 µg/mL
